Results from different studies.
Compare with care: the assays were run in different laboratories.
Target: Serine/threonine-protein kinase Sgk2 (SGK2, Homo sapiens, UniProt Q9HBY8)
Residues used in one study (Q9HBY8 1-367): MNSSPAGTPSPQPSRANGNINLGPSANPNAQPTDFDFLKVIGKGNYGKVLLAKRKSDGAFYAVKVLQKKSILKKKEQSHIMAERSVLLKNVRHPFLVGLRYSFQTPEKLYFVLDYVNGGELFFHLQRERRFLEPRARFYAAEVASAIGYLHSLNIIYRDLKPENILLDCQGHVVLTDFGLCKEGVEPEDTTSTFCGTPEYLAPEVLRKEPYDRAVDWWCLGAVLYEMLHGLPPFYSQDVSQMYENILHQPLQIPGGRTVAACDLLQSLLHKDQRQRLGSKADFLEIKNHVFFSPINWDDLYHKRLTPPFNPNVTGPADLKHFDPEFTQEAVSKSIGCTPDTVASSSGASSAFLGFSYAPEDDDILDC

Structure (SMILES) | test | conditions | remaining binding
Cn1cc(Cl)c2c(Oc3c(F)cc(Nc4cc(Cl)nc(N)n4)cc3F)ccnc21 | cell-free assay, competition with immobilised ligand | 0.1 µM | 86%
O=C(NCCCN1CCOCC1)c1ccc(Nc2nccc(-c3cc4ccccc4s3)n2)cc1 | binding, competition with immobilised ligand | 1 µM | 55%
Cc1cc(C)c(-n2ccn3nc(-c4cccnc4)cc23)cc1NC(=O)c1cc(C#N)cc(S(F)(F)(F)(F)F)c1 | cell-free assay, competition with immobilised ligand | 0.1 µM | 100%
COc1cnc(Nc2cccc(S(N)(=O)=O)c2)nc1N1CCN(c2ccccc2)C(=O)C1 | binding, competition with immobilised ligand | 1 µM | 83%
COc1ncc2cc3ccccc3nc2c1C#N | cell-free assay, competition with immobilised ligand | 5 µM | 98%
C[C@H]1CCN(c2nccc(-c3cnn4ncccc34)n2)C1 | binding | 1 µM | 65%
FC(F)(F)Oc1cccc(-c2cnc3ccc(-c4ccncc4)nn23)c1 | binding, competition with immobilised ligand | 5 µM | 77%
Nc1ncc2c(n1)-c1c([nH]c3ccc(C#CC4CC4)cc13)CCCC2 | binding, competition with immobilised ligand | 1 µM | 96%
F[C@@H]1CCN(c2nccc(-c3cnn4ncccc34)n2)C1 | binding | 1 µM | 92%
O=C(c1ccc(Nc2ncc(Cl)c(-c3ccc(Cl)s3)n2)cc1)N1CCC(N2CCCC2)CC1 | binding, competition with immobilised ligand | 1 µM | 100%
Cc1cnn2ncc(-c3ccnc(N(C)C)n3)c2c1 | binding | 1 µM | 84%
O=C(Nc1c[nH]nc1C(=O)NC1CCNCC1)c1cc(F)cc(F)c1 | binding, competition with immobilised ligand | 1 µM | 93%
O=C(NCc1ncc(C(F)(F)F)cc1Cl)c1ccc2c(c1)C1(CCS(=O)(=O)CC1)[C@H](C1CC1)N2S(=O)(=O)c1ccc(F)cc1 | cell-free assay, competition with immobilised ligand | 1 µM | 83%
CN(C)c1nccc(-c2cnc3ncccn23)n1 | binding | 1 µM | 81%
CC1=C(C#N)C(c2ccc3c(c2)c(NC(=O)c2ccccc2C)nn3C)C(C#N)=C(C)N1 | cell-free assay, competition with immobilised ligand | 1 µM | 73%
CC1CCCN1c1nccc(-c2cnn3ncccc23)n1 (centres unmarked) | binding | 1 µM | 94%
CC1=C(C#N)[C@@H](c2ccc3[nH]nc(C)c3c2)C(C#N)=C(c2ccc(Cl)cc2)N1 | cell-free assay, competition with immobilised ligand | 1 µM | 100%
CN(C)c1nccc(-c2cnn3ncccc23)n1 | binding | 1 µM | 75%
Cc1nc(N2CC[C@@H](O)C2)ncc1-c1cc(C(F)(F)F)cc2[nH]ncc12 | binding, competition with immobilised ligand | 1 µM | 88%
Cc1cnc(Nc2ccc(C(=O)N3CCC(N4CCCC4)CC3)cc2)nc1-c1cc2ccccc2s1 | binding, competition with immobilised ligand | 1 µM | 29%
